Only some compounds are listed: those with a hit (about 3% of all), similar ones and a draw of the others.
M4 antag: human M4 muscarinic receptor antagonists, primary screen, CHO cells, Fluo-8 calcium fluorescence. Muscarinic acetylcholine receptor M4 (Homo sapiens), P08173. CHO-hM4 cells, ACh EC80. inhibition, % at 3 µM. 0.73% of 360,000 active. AID 624125, 2012;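 active = inhibition above its plate's cutoff, the mean inhibition of sample wells plus 3 SD, cut at about 27% in these data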
Target sequence (P08173 whole entry, looked up): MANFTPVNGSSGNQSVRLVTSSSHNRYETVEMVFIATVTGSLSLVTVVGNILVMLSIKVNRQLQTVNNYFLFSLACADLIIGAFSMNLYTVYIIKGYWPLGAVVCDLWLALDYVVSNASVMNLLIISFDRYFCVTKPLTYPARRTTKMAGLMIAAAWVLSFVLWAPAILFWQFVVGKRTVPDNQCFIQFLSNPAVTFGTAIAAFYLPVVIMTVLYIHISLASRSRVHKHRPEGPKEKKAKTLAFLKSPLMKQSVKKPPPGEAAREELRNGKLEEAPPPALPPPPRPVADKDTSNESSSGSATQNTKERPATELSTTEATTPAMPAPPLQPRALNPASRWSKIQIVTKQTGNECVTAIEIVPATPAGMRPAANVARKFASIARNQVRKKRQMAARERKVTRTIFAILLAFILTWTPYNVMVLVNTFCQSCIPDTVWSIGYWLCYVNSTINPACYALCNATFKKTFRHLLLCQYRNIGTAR
TAAR1 agonist: human TAAR1 agonists, primary screen, Fluo-8 calcium fluorescence, CHO RD-HGA16 cells. activation, % at 3 µM. Trace amine-associated receptor 1 (Homo sapiens), Q96RJ0. 0.99% of 360,000 active. vehicle wells 0%, saturating PEA agonist 100%. AID 624467, 2012;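 active = activation above the mean activation of all test compounds in the run plus 3 SD, cut at about 38% in these data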
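test system = CHO RD-HGA16 cells carrying human TAAR1 plus Gα16 | schedule = 17-24 h seeding, 75 min 37 °C dye, 30 min RT | compound dosing = 3 µM single concentration | control set = DMSO and PEA EC100 | replicates = n 1 | signal = Fluo-8 fluorescence, 5 s baseline then 140 s kinetic read | measure = percent activation vs PEA EC100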
TAAR1 antagonist: human TAAR1 antagonists, primary screen, Fluo-8 calcium fluorescence, CHO RD-HGA16 cells; Trace amine-associated receptor 1 (Homo sapiens), Q96RJ0; antagonist; inhibition, % at 3 µM; 1.5% of 360,000 active; AID 624466, 2012;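 active = inhibition above a per-plate cutoff, the mean inhibition of test compounds on that plate plus 3 SD, cut at about 49% in these data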
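Material: CHO RD-HGA16 cells bearing hTAAR1; compound dosing: one-point dosing, 3 µM nominal final; schedule: dye loading 75 min at 37 °C, then 30 min room temperature; measured by: calcium fluorescence with Fluo-8; control set: vehicle and agonist controls; replication: n of 1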
CHRM4 agonist: human M4 muscarinic receptor agonists, primary screen, CHO-K1 cells, Fluo-8 calcium fluorescence. Muscarinic acetylcholine receptor M4 (Homo sapiens), P08173. CHO-K1 hM4/Gqi5; vehicle 0%, full acetylcholine response 100%. activation, % at 3 µM. 0.14% of 360,000 active. AID 624127, 2012;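 active = activation above the run mean over all test wells plus 3 SD, cut at about 32% in these data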;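 also: peak over basal fluorescence ratio per well then scaled between controls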
M4 PAM: human M4 muscarinic receptor positive allosteric modulators, primary screen, CHO-K1 cells, Fluo-8 calcium fluorescence; CHO-K1 hM4/Gqi5, ACh EC20; 0% = ACh EC20, 100% = maximal ACh; Muscarinic acetylcholine receptor M4 (Homo sapiens), P08173; AID 624126, 2012; activation, % at 3 µM; 0.4% of 360,000 active;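 active = activation above its plate's cutoff, the mean activation of sample wells plus 3 SD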
Of the large screens only hits and unclear results are named; the others gave an inactive call; ! = not confirmed by another sample.

Nc1c(C(=O)NC2CC2)c2nc3ccccc3nc2n1-c1ccc2c(c1)OCO2	none
O=C1NC(c2ccncc2)C(C(=O)c2cccs2)C(O)(C(F)(F)F)N1 (configuration not stated)	M4 antag 30
COc1cccc(-c2[nH]nc3c2C(c2ccoc2)C(C#N)=C(N)O3)c1 (configuration not stated)	none
Cc1ccc(CCNC(=O)CN2CCN(Cc3ccccc3F)C2=O)cc1	M4 PAM 30.1
CCC1CCCCN1CCCNC(=O)CSc1nc2nc(C)c(Cc3ccc(C)cc3)c(C)n2n1 (configuration not stated)	M4 antag 26
COc1ccc(/C=C/C(=O)NCC(=O)N/N=C(/CCC(=O)O)c2ccccc2)cc1	M4 antag 30
COc1ccc(CNCC(O)COc2ccc(C(C)(C)c3ccccc3)cc2)cc1 (configuration not stated)	TAAR1 agonist 41
CN(C)c1ccc(N=Nc2ccccc2C(=O)OCC(=O)N(C)c2ccccc2)cc1	TAAR1 antagonist 62
COC(=O)C1=C(C)N(Cc2cccc(C(F)(F)F)c2)C(=NCc2ccc3c(c2)OCO3)NC1c1ccccc1C(F)(F)F (configuration not stated)	none (no result: M4 antag, CHRM4 agonist, M4 PAM)
Oc1ccc(/C=N\Nc2cc(N3CCOCC3)nc(N3CCOCC3)n2)c(O)c1	none
Cc1ccc(N=C(NOCc2ccc(Cl)cc2Cl)c2nonc2N)c(C)c1	TAAR1 antagonist 57
Cc1snc(SCc2ccc(F)cc2)c1C#N	M4 PAM 18.3
O=C(N[C@H](Cc1ccccc1)C(=O)NCC1CCCO1)[C@H]1O[C@@H](n2ccc(=O)[nH]c2=O)[C@H](O)[C@@H]1O (some centres not stated)	none (no result: M4 antag, CHRM4 agonist, M4 PAM)
Cc1ccc(C(=O)NC2CC3CCCC(C2)N3C(=S)NCc2ccco2)cc1 (configuration not stated)	M4 PAM 21.4
CN(CC(=O)Nc1ccc(Cl)c(C(F)(F)F)c1)C(=O)c1cc(=O)c2ccccc2o1	TAAR1 agonist 45
O=C(CCCN1C(=O)c2ccccc2C1=O)Nc1ccc(S(=O)(=O)N2CCOCC2)cc1	M4 antag 28
CCCn1cnnc1CNC(=O)[C@@H](Cc1ccccc1)NC(=O)[C@H]1O[C@@H](n2ccc(=O)[nH]c2=O)[C@H](O)[C@@H]1O	none (no result: M4 antag, CHRM4 agonist, M4 PAM)
NS(=O)(=O)c1ccc(NC(=O)C2Cc3ccccc3C(=O)O2)cc1 (configuration not stated)	M4 PAM 26
N#Cc1c(SC(C(=O)O)c2ccccc2)nc2c(c1-c1cccs1)CCCC2 (configuration not stated)	TAAR1 agonist 37.9
O=C(c1ccco1)N1CCN(Cc2cc(=O)c(OCc3ccc([N+](=O)[O-])cc3)co2)CC1	M4 antag 31
C[C@H](CO)N1C[C@H](C)[C@@H](CN(C)C(=O)Nc2ccc(N3CCN(C)CC3)cc2)OCc2cn(nn2)CCCC1=O	none (no result: M4 antag, CHRM4 agonist, M4 PAM)
CCCCNc1ccc2c(c1)OC[C@@H](Cc1ccccc1)NS2(=O)=O	none (no result: M4 antag, CHRM4 agonist, M4 PAM)
Cc1cccc2sc(N(CCN(C)C)C(=O)C3CCN(S(=O)(=O)c4cccs4)CC3)nc12	TAAR1 agonist 39
CC(C1SC(=S)NC1=O)C1SC(=S)NC1=O (configuration not stated)	none
COc1ccc(-c2cc(C(=O)NCC3CCCO3)c3ccccc3n2)cc1 (configuration not stated)	none
CCCC(=O)N1CCN(c2nc3ccc(Br)cc3s2)CC1	M4 PAM 29
Oc1cc(O)cc(C=Cc2ccc(O)c(O)c2)c1	none (no result: M4 antag, CHRM4 agonist, M4 PAM)
OC(CCN1CCCC1)(c1ccccc1)C1CCCCC1 (configuration not stated)	M4 antag 99
COc1cccc(-c2c(C(=O)N/N=C(\C)COc3ccccc3)nnn2-c2nonc2N)c1	none
CCOCCN1CCN(C2c3ccccc3CSc3ccccc32)CC1 (configuration not stated)	M4 antag 99
CCCCCCCCCCOC(=O)Cn1c(COc2ccc(OC)cc2)[n+](C)c2ccccc21	M4 antag 32.3! (no result: TAAR1 agonist, TAAR1 antagonist)
Cc1cc(C)cc(N(CC(=O)NCc2ccco2)C(=O)c2snc(C(N)=O)c2N)c1	none
COc1cc2c(cc1OC)C(C(=O)O)C(c1ccc3c(c1)OCO3)N(C)C2=O (configuration not stated)	none (no result: M4 antag, CHRM4 agonist, M4 PAM)
COc1ccc(CNC(=O)C(C)N(Cc2ccccc2OC)C(=O)c2snc(C(N)=O)c2N)cc1 (configuration not stated)	TAAR1 antagonist 51
CC[N+](CC)(CC)CCC(O)(c1ccccc1)C1CCCCC1 (configuration not stated)	M4 antag 99
Cc1ccc2c(c1)C1CN(C)CCC1N2Sc1ccccc1[N+](=O)[O-] (configuration not stated)	TAAR1 agonist 40.2
COc1cc(NC(=O)c2cc3cccc(OC)c3o2)cc(C(=O)Nc2cccc(C(F)(F)F)c2)c1	TAAR1 antagonist 87
CC(=O)Nc1cccc(C(=O)NN2C(=O)NC3(CCC(C)CC3)C2=O)c1 (configuration not stated)	none
O=C(Nc1ccc(N2CCOCC2)cc1)C1(c2ccc(Cl)cc2)CCC1	TAAR1 agonist 44
CCCCOCCCNC(=O)C[C@H]1C[C@@]2(C(=O)OC)C(=C[C@H](C3CCCC3)O[C@@H]2C)N(Cc2ccccc2)C1=O	none (no result: M4 antag, CHRM4 agonist, M4 PAM)
COc1ccc(C(=O)N2CCCC(Nc3ccc(C)c(C)c3)C2)cc1 (configuration not stated)	none
Brc1ccc(NCc2cccc3ccccc23)nc1	none
O=C(Nc1ccc(S(=O)(=O)N2CCOCC2)cc1)c1cc(-c2ccccc2O)n[nH]1	TAAR1 antagonist 54
CCCCCCCC(O)CC(CC1CCCCC1)C(=O)NN (configuration not stated)	M4 PAM 33.7
COC(=O)c1ccc(N2CCOCC2)c(NC(=O)c2ccco2)c1	M4 antag 28.5
O=C(Cn1sc2ccccc2c1=O)Nc1ccc(Br)cc1	TAAR1 agonist 39.0
O=C(NCCN1CCOCC1)c1ccc2c(c1)N(Cc1ccccc1)C(=O)CS2	M4 antag 37
CCOC(=O)C1CCCN(c2nc3c(C)cccn3c(=O)c2/C=C(\C#N)C(=O)NCc2ccco2)C1 (configuration not stated)	TAAR1 agonist 52
COc1ccc(NC2CCCN(C(=O)c3ccc(OC)cc3OC)C2)cc1 (configuration not stated)	M4 antag 31
COc1ccccc1C=NN=C(NN=Cc1ccccc1OC)NN=Cc1ccccc1OC	TAAR1 antagonist 52
COc1ccc(C2SCC(=O)N2c2ccc(OC)cc2)cc1 (configuration not stated)	none
O=C(CSc1cn(CCNC(=O)c2ccccc2F)c2ccccc12)NCC1CCCO1 (configuration not stated)	none
C=CCNc1ccc2c(c1)OC[C@@H](CC(C)C)NS2(=O)=O	none (no result: M4 antag, CHRM4 agonist, M4 PAM)
COc1cc(NC(=O)c2ccno2)cc(C(=O)Nc2cccc(C(F)(F)F)c2)c1	none
O=C(NCCO[N+](=O)[O-])c1cccnc1	M4 antag 73.6
CCc1cnc(Nc2nc(C(N)c3ccccc3Cl)cs2)nc1 (configuration not stated)	none
COc1cccc(CNS(=O)(=O)c2ccc3c(c2)N(C(C)=O)CCO3)c1	none
CNC[C@@H]1OCc2cnnn2CCCC(=O)N([C@@H](C)CO)C[C@H]1C	none (no result: M4 antag, CHRM4 agonist, M4 PAM)
